For series [1], the target named is T1, TPR/MET fusion protein (Mus musculus) (UniProt P16056+F6ZDS4). Kind of series: Inhibition of TPR-MET in mouse […] cells assessed as inhibition of cell proliferation at 1 uM after 72 hrs by SRB or MTT assay relative to control. The class given is cell-based. In outline: (§1)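 Cells seeded, exposed next day to a range of concentrations for 72 h. Growth read by sulforhodamine B or MTT. IC50 from four-parameter concentration-response fit. Each concentration tested at least in triplicate, with at least 2 experiments.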
T1 sequence (F6ZDS4 whole entry partner, the tested form may be a part): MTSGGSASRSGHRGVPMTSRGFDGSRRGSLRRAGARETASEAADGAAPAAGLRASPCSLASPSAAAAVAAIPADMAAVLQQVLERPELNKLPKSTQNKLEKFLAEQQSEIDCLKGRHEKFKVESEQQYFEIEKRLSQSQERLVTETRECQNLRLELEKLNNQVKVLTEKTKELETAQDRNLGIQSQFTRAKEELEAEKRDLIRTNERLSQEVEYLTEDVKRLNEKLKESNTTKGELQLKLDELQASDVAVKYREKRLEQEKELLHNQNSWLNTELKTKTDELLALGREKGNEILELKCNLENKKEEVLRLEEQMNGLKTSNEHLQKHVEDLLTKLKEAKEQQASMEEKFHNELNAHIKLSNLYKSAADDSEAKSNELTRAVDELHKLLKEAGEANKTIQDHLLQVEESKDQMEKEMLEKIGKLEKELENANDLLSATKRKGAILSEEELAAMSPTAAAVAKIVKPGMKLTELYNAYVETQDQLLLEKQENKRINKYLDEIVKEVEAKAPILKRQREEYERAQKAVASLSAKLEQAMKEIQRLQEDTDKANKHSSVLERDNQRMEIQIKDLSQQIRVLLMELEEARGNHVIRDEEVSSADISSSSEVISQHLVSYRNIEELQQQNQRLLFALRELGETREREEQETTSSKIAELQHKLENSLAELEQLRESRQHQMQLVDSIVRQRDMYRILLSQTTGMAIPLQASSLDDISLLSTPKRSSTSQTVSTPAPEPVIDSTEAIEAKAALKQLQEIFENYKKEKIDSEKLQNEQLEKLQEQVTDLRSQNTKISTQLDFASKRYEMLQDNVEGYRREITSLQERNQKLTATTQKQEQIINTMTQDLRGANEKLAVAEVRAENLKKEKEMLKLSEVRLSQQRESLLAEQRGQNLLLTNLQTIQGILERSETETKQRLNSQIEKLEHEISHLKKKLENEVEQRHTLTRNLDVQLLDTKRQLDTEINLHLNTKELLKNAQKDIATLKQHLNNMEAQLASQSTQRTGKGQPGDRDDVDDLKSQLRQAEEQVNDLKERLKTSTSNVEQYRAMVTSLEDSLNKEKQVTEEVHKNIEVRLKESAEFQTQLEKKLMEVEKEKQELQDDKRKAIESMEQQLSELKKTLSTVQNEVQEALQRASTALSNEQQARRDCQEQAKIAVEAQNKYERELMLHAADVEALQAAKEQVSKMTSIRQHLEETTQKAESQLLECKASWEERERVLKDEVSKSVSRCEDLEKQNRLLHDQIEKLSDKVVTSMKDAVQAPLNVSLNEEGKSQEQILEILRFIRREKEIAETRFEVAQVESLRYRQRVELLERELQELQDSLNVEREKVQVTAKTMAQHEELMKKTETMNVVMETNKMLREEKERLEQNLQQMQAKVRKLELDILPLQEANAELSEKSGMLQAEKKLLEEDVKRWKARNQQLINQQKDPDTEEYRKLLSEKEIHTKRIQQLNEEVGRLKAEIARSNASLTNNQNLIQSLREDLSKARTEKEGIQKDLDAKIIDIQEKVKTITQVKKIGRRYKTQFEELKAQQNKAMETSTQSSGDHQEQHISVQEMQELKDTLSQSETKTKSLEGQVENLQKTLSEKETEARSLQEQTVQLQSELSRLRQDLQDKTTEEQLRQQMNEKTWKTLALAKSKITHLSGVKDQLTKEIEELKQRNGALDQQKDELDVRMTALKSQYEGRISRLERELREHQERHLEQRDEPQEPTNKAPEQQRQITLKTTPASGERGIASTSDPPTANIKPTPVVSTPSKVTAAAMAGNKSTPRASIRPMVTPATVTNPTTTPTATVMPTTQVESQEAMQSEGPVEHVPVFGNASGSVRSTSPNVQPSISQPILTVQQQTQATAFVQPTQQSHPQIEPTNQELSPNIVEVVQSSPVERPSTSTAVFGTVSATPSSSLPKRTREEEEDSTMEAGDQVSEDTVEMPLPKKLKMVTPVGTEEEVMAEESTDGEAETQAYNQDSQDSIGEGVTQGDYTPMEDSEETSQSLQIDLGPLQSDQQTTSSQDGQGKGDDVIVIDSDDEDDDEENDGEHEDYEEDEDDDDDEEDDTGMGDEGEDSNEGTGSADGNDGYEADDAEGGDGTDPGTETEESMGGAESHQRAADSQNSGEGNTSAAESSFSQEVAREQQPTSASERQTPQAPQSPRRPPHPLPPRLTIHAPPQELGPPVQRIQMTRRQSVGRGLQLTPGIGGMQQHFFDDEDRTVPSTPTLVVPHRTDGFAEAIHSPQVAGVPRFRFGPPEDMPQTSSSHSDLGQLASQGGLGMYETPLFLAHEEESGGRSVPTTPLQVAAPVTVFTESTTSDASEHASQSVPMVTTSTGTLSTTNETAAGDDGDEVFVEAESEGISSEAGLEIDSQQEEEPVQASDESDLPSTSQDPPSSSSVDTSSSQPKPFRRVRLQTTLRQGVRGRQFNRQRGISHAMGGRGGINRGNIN
T1 sequence (P16056 25-1379 limits assumed): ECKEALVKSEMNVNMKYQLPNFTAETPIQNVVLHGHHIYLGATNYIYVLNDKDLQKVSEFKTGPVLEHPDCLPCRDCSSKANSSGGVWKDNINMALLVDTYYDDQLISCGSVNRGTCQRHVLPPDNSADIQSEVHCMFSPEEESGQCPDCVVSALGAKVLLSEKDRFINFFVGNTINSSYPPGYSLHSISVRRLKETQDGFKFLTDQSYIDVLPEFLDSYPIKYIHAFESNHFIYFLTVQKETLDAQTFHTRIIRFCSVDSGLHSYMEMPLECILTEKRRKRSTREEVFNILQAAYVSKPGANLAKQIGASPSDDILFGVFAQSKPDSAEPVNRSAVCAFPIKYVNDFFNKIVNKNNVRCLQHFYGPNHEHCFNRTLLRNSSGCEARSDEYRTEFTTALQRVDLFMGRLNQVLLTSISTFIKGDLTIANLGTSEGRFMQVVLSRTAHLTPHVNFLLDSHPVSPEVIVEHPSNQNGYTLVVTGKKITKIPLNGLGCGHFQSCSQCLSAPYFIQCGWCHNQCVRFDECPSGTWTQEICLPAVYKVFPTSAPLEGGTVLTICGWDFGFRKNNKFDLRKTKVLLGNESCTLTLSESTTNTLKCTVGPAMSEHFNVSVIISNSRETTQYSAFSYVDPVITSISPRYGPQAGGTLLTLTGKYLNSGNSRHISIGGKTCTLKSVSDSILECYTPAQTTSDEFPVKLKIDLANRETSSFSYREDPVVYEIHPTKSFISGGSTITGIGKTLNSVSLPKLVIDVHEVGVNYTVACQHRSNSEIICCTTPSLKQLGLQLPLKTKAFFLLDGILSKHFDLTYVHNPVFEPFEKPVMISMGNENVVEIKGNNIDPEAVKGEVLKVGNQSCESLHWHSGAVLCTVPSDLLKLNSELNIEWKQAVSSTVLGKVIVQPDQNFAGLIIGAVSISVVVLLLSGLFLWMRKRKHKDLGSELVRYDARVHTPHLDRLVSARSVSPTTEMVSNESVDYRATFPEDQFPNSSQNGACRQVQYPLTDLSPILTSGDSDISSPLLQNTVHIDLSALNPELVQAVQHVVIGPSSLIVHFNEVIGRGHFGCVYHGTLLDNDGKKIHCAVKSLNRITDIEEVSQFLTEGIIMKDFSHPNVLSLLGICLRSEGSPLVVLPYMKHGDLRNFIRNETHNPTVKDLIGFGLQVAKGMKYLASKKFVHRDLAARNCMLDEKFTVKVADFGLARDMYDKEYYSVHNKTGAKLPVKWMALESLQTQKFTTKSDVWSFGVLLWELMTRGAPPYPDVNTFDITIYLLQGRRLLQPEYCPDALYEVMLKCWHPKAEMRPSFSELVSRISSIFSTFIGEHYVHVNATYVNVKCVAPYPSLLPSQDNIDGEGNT

Series [2] concerns the target T1, TPR/MET fusion protein (Mus musculus). Kind of series: Inhibition of TPR-MET in mouse […] cells assessed as inhibition of cell proliferation at 10 uM after 72 hrs by SRB or MTT assay relative to control. In kind it is cell-based. A digest of the protocol: as §1
In general terms: Formazan colour is commonly taken as a measure of viable cells.

A short description of series [3]: Clearance in Sprague-Dawley rat at 2 mg/kg, iv administered as single dose. The class given is ADME, organism-based. The settings on record: in vivo. In outline: (§2)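 Male Sprague Dawley rats (n=3), single dose. iv 2 mg/kg in 1% DMA/9% Cremophor/90% saline. po 10 mg/kg in 0.5% CMC-Na. Where iv was 10 mg/kg: 10% DMSO/10% Tween 80/80% (40% PEG40); po in that case in 10% DMSO/5% Tween 80/85% saline.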

The nature of series [4]: Volume of distribution at steady state in Sprague-Dawley rat at 2 mg/kg, iv administered as single dose. In kind it is ADME, organism-based. As to conditions: in vivo, read-out: Vdss. In outline:
(§3)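 Male Sprague-Dawley rats (n=3), single dose. IV 2 mg/kg in 1% DMA/9% Cremophor/90% saline; PO 10 mg/kg in 0.5% CMC-Na. For one compound, IV 10 mg/kg in DMSO/Tween 80/PEG40 and PO 10 mg/kg in 10% DMSO/5% Tween 80/85% saline.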

The nature of series [5]: Half life in Sprague-Dawley rat at 2 mg/kg, iv administered as single dose. The class given is ADME, organism-based. As to conditions: in vivo. A digest of the protocol:
as §2

The nature of series [6]: Cmax in Sprague-Dawley rat at 10 mg/kg, po administered as single dose. In kind it is ADME, organism-based. Set-up: dose 10 mg/kg, route oral. As to conditions: in vivo. A digest of the protocol:
as §2

A short description of series [7]: Tmax in Sprague-Dawley rat at 10 mg/kg, po administered as single dose. The class given is ADME, organism-based. As to conditions: in vivo. In outline: as §3
Series [8] can be described thus: AUC (0 to infinity) in Sprague-Dawley rat at 10 mg/kg, po administered as single dose. In kind it is ADME, organism-based. On the set-up: dose 10 mg/kg, route oral, time infinity. As to conditions: in vivo.
Series [9] in a line: Oral bioavailability in Sprague-Dawley rat at 10 mg/kg administered as single dose. The class given is ADME, organism-based. The settings on record: in vivo. A digest of the protocol:
as §3

Series [10] can be described thus: Antitumor activity against human EBC1 cells xenografted in athymic nude mouse assessed as tumor growth inhibition at 25 mg/kg, po bid for 21 days measured twice a week during compound dosing relative to control. In kind it is functional. The settings on record: EBC-1, po, 504 h, read-out: TGI. A digest of the protocol: (§4)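 Nude mice bearing s.c. tumours. Cells were first grown s.c. to 700–800 mm³, then 1.5 mm³ fragments were transplanted s.c. into the right flank. Mice were randomised at 100–200 mm³ (n=6 treated, n=12 vehicle) and dosed orally twice daily for 21 days. Caliper measurement twice weekly; TV = length×width²/2. TGI taken on the final day versus vehicle; Student's t test.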

The nature of series [11]: Antitumor activity against human EBC1 cells xenografted in athymic nude mouse assessed as tumor growth inhibition at 12.5 mg/kg, po bid for 21 days measured twice a week during compound dosing relative to control. The class given is functional. The settings on record: EBC-1, po, 504 h, read-out: TGI. In outline: as §4
For orientation: In xenograft studies the graft and the host belong to different species.

Series [12] has as its target Hepatocyte growth factor receptor (Homo sapiens, UniProt P08581). Kind of series: Inhibition of recombinant c-Met (unknown origin) using poly (Glu, Tyr) 4:1 as substrate incubated for 60 mins by ELISA. For orientation: ELISA stands for enzyme-linked immunosorbent assay.
Series [13] is described as follows: Clearance in Sprague-Dawley rat at 10 mg/kg, iv administered as single dose. The class given is ADME, organism-based. The settings on record: in vivo. A digest of the protocol: as §2
Series [14] in a line: Volume of distribution at steady state in Sprague-Dawley rat at 10 mg/kg, iv administered as single dose. As to conditions: in vivo, read-out: Vdss. The class given is ADME, organism-based. In outline:
as §3

Series [15] can be described thus: Half life in Sprague-Dawley rat at 10 mg/kg, iv administered as single dose. The class given is ADME, organism-based. As to conditions: in vivo. In outline:
as §2

In a further series the test system is Mus musculus. Kind of series: Toxicity in athymic nude mouse xenografted with human EBC1 cells assessed as body weight loss at 25 mg/kg, po bid for 21 days measured twice a week during compound dosing. In kind it is organism-based. The settings on record: in vivo, 504 h. A digest of the protocol: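 Nude mice carrying s.c. EBC-1 tumor fragments, randomized at 100–200 mm³ (n=6 treated, n=12 vehicle). Dosed orally twice daily for 21 days. Body weight and caliper tumor volume measured twice weekly.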

Hepatocyte growth factor receptor, sequence (P08581 whole entry): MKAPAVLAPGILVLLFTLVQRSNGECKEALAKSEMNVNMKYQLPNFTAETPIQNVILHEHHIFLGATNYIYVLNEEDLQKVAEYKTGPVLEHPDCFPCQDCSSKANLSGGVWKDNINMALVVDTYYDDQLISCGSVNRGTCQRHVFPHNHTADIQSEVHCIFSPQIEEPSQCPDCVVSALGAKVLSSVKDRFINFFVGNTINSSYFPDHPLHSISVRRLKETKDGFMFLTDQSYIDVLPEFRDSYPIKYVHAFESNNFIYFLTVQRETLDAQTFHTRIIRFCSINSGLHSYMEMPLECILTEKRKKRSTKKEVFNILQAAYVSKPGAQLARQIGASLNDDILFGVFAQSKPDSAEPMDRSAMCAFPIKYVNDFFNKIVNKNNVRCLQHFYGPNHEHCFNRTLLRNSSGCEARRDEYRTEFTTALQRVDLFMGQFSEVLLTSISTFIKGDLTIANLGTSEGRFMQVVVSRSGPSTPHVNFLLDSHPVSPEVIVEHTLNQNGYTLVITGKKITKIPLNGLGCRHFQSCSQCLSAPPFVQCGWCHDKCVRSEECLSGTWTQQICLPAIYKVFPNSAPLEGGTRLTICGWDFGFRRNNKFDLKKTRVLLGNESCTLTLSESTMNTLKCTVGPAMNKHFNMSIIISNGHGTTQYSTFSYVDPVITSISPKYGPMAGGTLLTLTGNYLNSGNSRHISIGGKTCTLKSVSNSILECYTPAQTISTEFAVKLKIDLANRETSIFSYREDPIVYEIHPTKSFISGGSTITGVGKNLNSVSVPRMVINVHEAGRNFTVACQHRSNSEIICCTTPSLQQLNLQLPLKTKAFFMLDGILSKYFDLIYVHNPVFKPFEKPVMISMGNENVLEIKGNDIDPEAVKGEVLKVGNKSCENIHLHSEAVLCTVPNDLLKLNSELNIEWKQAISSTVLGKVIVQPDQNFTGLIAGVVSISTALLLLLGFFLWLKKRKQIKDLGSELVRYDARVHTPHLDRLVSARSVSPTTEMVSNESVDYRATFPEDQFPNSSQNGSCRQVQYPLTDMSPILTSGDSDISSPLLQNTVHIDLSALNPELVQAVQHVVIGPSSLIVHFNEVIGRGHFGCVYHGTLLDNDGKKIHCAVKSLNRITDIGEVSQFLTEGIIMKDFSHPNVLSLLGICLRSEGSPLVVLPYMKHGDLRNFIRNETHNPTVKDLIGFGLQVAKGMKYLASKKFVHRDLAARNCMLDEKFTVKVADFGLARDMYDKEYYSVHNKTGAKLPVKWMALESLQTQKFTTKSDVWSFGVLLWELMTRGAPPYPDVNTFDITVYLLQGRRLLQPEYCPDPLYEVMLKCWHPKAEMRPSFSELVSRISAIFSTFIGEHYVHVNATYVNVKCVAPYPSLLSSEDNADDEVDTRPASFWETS

Broadly, the inhibition is the drop in the measured response relative to a control, in per cent. Consider `CC(C)(C)OC(=O)N1CCC(n2cc(-c3cnc4nnc(Cc5ccc6ncccc6c5)n4n3)cn2)CC1`, for which the inhibition in [1] worked out at 68.9%; in series [2], 86.6%.

Take `O=[N+]([O-])c1cccc(-c2cnc3nnc(Cc4ccc5ncccc5c4)n3n2)c1`: the figures for the inhibition in series [1] and in series [2] were 76.6% and 88.3%, respectively.

In the case of `Clc1ccc(-c2cnc3nnc(Cc4ccc5ncccc5c4)n3n2)cc1Cl`, the results for the inhibition in series [1] and in series [2] were 82.2% and 83.5%, respectively.

Take `Oc1cccc(-c2cnc3nnc(Cc4ccc5ncccc5c4)n3n2)c1`: the inhibition in series [1] stood at 36.1%; in [2], 69.9%.

As to `c1ccc(COc2ccc(-c3cnc4nnc(Cc5ccc6ncccc6c5)n4n3)cc2)cc1`, the values for the inhibition in series [1] and in series [2] were 53.8% and 88%, respectively.

By clearance is commonly meant a measure of how efficiently the substance is removed, as volume per time. Low readings indicate inefficient removal, high ones efficient removal. A word on the half-life: it is the time in which the quantity being followed falls by half. The Cmax is the peak of the concentration-time curve. A word on the Tmax: it is the time at which the peak concentration occurs. What is called AUC(0-inf) is the area under the concentration-time curve extrapolated to infinity. Usually bioavailability stands for the share of a dose that reaches the circulation, judged against a reference dose that is usually intravenous. High values mean much systemic uptake, low ones little systemic uptake. Take `FC(F)(c1ccc2ncccc2c1)c1nnc2ncc(-c3ccco3)nn12`: in series [3], the clearance is 39.5 mL/min/kg. Also, the Vd in series [4] worked out at 5.14 L/kg. The half-life in series [5] was 1.53 h. The compound further gave a Cmax in series [6] of 961 ng/mL. The Tmax in series [7] is 0.42 h. Moreover, the AUC(0-inf) in series [8] came out at 2040 ng·h/mL. In [9], the bioavailability was 48%. In series [10], the inhibition in vivo at 25 mg/kg worked out at 65.8%. For the same compound, in series [11], the inhibition in vivo at 12.5 mg/kg worked out at 50.1%.

Turning to `c1cnc2ccc(Cc3nnc4ncc(-c5cnc6ccccc6c5)nn34)cc2c1`, the inhibition is 63.1% in series [1] and 78% in series [2].

Consider `Clc1ccc(-c2cnc3nnc(Cc4ccc5ncccc5c4)n3n2)cc1`, for which the inhibition in [1] was determined as 69.2%; in series [2], 80.6%.

Broadly, the IC50 is the concentration at which inhibition is half-maximal. Consider `Cn1cc(-c2ccc3nnc(C(F)(F)c4ccc5ncccc5c4)n3n2)cn1` [JNJ-38877605], for which the IC50 in series [12] turned out to be 0.95 nM. The inhibition in series [1] worked out at 70.8%; in [2], 72.2%.

Take `Oc1cccc(-c2cnc3nnc(Cc4c[nH]c5ccccc45)n3n2)c1`: the inhibition in series [1] is 8.2%; in [2], 10.2%.

With `Brc1ccc(-c2cnc3nnc(Cc4c[nH]c5ccccc45)n3n2)cc1`, the inhibition came to 9.9% in series [1] and 17.3% in [2].

`c1ccc(COc2ccc(-c3cnc4nnc(Cc5c[nH]c6ccccc56)n4n3)cc2)cc1`: the inhibition in [1] was 26.9%; in series [2], 58%.

As for `c1ccc(Cn2cc(-c3cnc4nnc(Cc5ccc6ncccc6c5)n4n3)cn2)cc1`, the inhibition in [1] was determined as 68.3%; in series [2], 89.5%.

With `COc1cccc(-c2cnc3nnc(Cc4ccc5ncccc5c4)n3n2)c1`, the inhibition in [1] turned out to be 69.8%; in [2] it was 81%.

With `Cn1cc(-c2cnc3nnc(C(F)(F)c4ccc5ncccc5c4)n3n2)cn1`, the clearance in series [13] was 22.3 mL/min/kg. Also, the Vd in series [14] was 0.81 L/kg. In series [15], the half-life was 1.14 h. Besides, the concentration in series [6] peaked (Cmax) at 209 ng/mL. Also, the Tmax in series [7] came out at 2.5 h. For the same compound, the area under the curve AUC(0-inf) in [8] was 780 ng·h/mL. This compound had a bioavailability in series [9] of 9.4%.

Turning to `c1cnc2ccc(Cc3nnc4ncc(-c5cnn(C6CCNCC6)c5)nn34)cc2c1`, the values for the inhibition in [1] and in series [2] were 14.9% and 77%, respectively.

With `c1ccc(-c2cnc3nnc(Cc4ccc5ncccc5c4)n3n2)cc1`, the inhibition in series [1] worked out at 58.4%; in series [2], 80.9%.

`c1csc(-c2cnc3nnc(Cc4ccc5ncccc5c4)n3n2)c1`: the inhibition in [1] amounted to 85.9%; in [2] it was 89.3%.

Turning to `CCCn1cc(-c2cnc3nnc(Cc4ccc5ncccc5c4)n3n2)cn1`, the inhibition in series [1] worked out at 88.1%; in [2], 88.4%.

As to `Brc1ccc(-c2cnc3nnc(Cc4ccc5ncccc5c4)n3n2)cc1`, the inhibition in series [1] is 75.8%; in [2] it was 83.6%.

Compound `CCCn1cc(-c2cnc3nnc(C(F)(F)c4ccc5ncccc5c4)n3n2)cn1` showed a clearance in series [3] of 30.7 mL/min/kg. In series [4], the Vd was determined as 3.2 L/kg. In series [5], this compound gave a half-life of 1.21 h. In [6], the Cmax amounted to 1610 ng/mL. In addition, the Tmax in series [7] is 0.5 h. This compound also showed an AUC(0-inf) in series [8] of 3390 ng·h/mL. Besides, the bioavailability in series [9] stood at 61.6%. In addition, in series [10], the inhibition in vivo at 25 mg/kg came to 96.6%. For the same compound, the inhibition in vivo at 12.5 mg/kg in series [11] was determined as 75.9%. The Activity entry in the series on Mus musculus is given as “Toxic”.

For `CCn1cc(-c2cnc3nnc(Cc4ccc5ncccc5c4)n3n2)cn1`, the inhibition in [1] was determined as 85.5%; in series [2], 97.1%.

For the compound `Cn1cc(-c2cnc3nnc(Cc4ccc5ncccc5c4)n3n2)cn1`, the inhibition in series [1] is 76.9%; in [2], 77.8%.

For the origin of these results see ChEMBL document CHEMBL3797175, “Discovery of 6-(difluoro(6-(4-fluorophenyl)-[1,2,4]triazolo[4,3-b][1,2,4]triazin-3-yl)methyl)quinoline as a highly potent and selective c-Met inhibitor” (Eur J Med Chem, 2016).
